Measurements: ChEMBL document CHEMBL4477168, “Hydrolyzable Tannins of Tamaricaceous Plants. 7.1 Structures and Cytotoxic Properties of Oligomeric Ellagitannins from Leaves of Tamarix nilotica and Cultured Tissues of Tamarix tetrandra” (J Nat Prod, 2016)

Tests used:
HSC-3 = assay: Cytotoxic activity against human HSC3 cells assessed as reduction in cell viability incubated for 48 hrs by MTT assay; format: functional; details: HSC-3, 48 h
Outline: (§1)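 OSCC lines HSC-2, HSC-3, HSC-4 grown in DMEM + 10% heat-inactivated FBS, 37 °C, humidified 5% CO2. Seeded 5 × 10^3 cells/well; after 48 h medium swapped for compound-containing medium (20 mM DMSO stock; top 100 μM, 2-fold serial dilution, three replicate wells). Further 48 h, viable cells by MTT; CC50 read from dose−response curve; at least three independent experiments averaged.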

[1] = Cytotoxic activity against human HPLF cells assessed as reduction in cell viability incubated for 48 hrs by MTT assay; format: cell-based
Outline: (§2)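 Normal oral cells (gingival fibroblasts, pulp cells, periodontal ligament fibroblasts) from a premolar of a child, used at 8−15 population doublings; DMEM + 10% heat-inactivated FBS, 37 °C, 5% CO2. Seeded 5 × 10^3 cells/well, medium replaced after 48 h with compound (DMSO stock 20 mM; 2-fold dilutions from 100 μM, triplicate wells); 48 h more, MTT viability; CC50 from dose−response curve; mean of ≥3 independent experiments.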

[2] = Cytotoxic activity against human HGF cells assessed as reduction in cell viability incubated for 48 hrs by MTT assay; format: cell-based; outline: as §2
HSC-4 = assay: Cytotoxic activity against human HSC4 cells assessed as reduction in cell viability incubated for 48 hrs by MTT assay; format: functional; details: HSC-4, 48 h; outline: as §1
[3] = Cytotoxic activity against human HPC cells assessed as reduction in cell viability incubated for 48 hrs by MTT assay; format: cell-based; outline: as §2
HSC-2 = assay: Cytotoxic activity against human HSC2 cells assessed as reduction in cell viability incubated for 48 hrs by MTT assay; format: functional; details: HSC-2, 48 h; outline: as §1
HL-60 = assay: Cytotoxic activity against human HL60 cells assessed as reduction in cell viability incubated for 48 hrs by trypan blue staining based hemocytometry; format: functional; details: HL-60, 48 h
Outline: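 HL-60 cultured in RPMI1640 + 10% heat-inactivated FBS at 37 °C; plated at 3.0 × 10^4 cells/0.1 mL with various compound concentrations (DMSO stock 20 mM). After 48 h, viable cells counted by trypan blue exclusion on a hemocytometer under light microscope; CC50 from dose−response curve, mean of at least three independent experiments.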

| Structure (SMILES) | CC50 (HSC-3) | CC50 at 48 h [1] | CC50 at 48 h [2] | CC50 (HSC-4) | CC50 at 48 h [3] | CC50 (HSC-2) | CC50 (HL-60) |
| --- | --- | --- | --- | --- | --- | --- | --- |
| O=C(O[C@@H]1O[C@@H]2COC(=O)c3cc(O)c(O)c(O)c3-c3c(cc(O)c(O)c3O)C(=O)O[C@H]2[C@H](OC(=O)c2cc(O)c(O)c(O)c2)[C@H]1OC(=O)c1cc(O)c(O)c(O)c1Oc1cc(C(=O)O[C@@H]2O[C@@H]3COC(=O)c4cc(O)c(O)c(O)c4-c4c(cc(O)c(O)c4O)C(=O)O[C@H]3[C@H](OC(=O)c3cc(O)c(O)c(O)c3)[C@H]2OC(=O)c2cc(O)c(O)c(O)c2Oc2cc3c(c(O)c2O)Oc2cc(cc(O)c2O)C(=O)O[C@@H]2O[C@@H]4COC(=O)c5cc(O)c(O)c(O)c5-c5c(cc(O)c(O)c5O)C(=O)O[C@H]4[C@H](OC(=O)c4cc(O)c(O)c(O)c4)[C@H]2OC3=O)cc(O)c1O)c1cc(O)c(O)c(O)c1 | 25.5 µM | 98.6 µM | 87.7 µM | 34.3 µM | 85 µM | 18.8 µM | 16.4 µM |
| O=C(O[C@H]1[C@@H]2OC(=O)c3cc(O)c(O)c(O)c3-c3c(cc(O)c(O)c3O)C(=O)OC[C@H]2OC(O)[C@@H]1O)c1cc(O)c(O)c(O)c1 (some centres undefined) | 23.3 µM | > 100 µM | > 100 µM | 34.4 µM | > 100 µM | 5.82 µM | 30.5 µM |
| O=C(O[C@@H]1O[C@@H]2COC(=O)c3cc(O)c(O)c(O)c3-c3c(cc(O)c(O)c3O)C(=O)O[C@H]2[C@H](OC(=O)c2cc(O)c(O)c(O)c2)[C@H]1OC(=O)c1cc(O)c(O)c(O)c1)c1cc(O)c(O)c(Oc2c(C(=O)O[C@H]3[C@H](OC(=O)c4cc(O)c(O)c(Oc5c(C(=O)O[C@H]6C(O)O[C@@H]7COC(=O)c8cc(O)c(O)c(O)c8-c8c(cc(O)c(O)c8O)C(=O)O[C@H]7[C@@H]6OC(=O)c6cc(O)c(O)c(O)c6)cc(O)c(O)c5O)c4)O[C@@H]4COC(=O)c5cc(O)c(O)c(O)c5-c5c(cc(O)c(O)c5O)C(=O)O[C@H]4[C@@H]3OC(=O)c3cc(O)c(O)c(O)c3)cc(O)c(O)c2O)c1 (some centres undefined) | 21.2 µM | 88.3 µM | 88 µM | 33.9 µM | 86 µM | 23.2 µM | 6.48 µM |
| O=C(O[C@@H]1O[C@@H]2COC(=O)c3cc(O)c(O)c(O)c3-c3c(cc(O)c(O)c3O)C(=O)O[C@H]2[C@H](OC(=O)c2cc(O)c(O)c(O)c2)[C@H]1OC(=O)c1cc(O)c(O)c(O)c1)c1cc(O)c(O)c(Oc2c(C(=O)O[C@@H]3[C@@H](OC(=O)c4cc(O)c(O)c(O)c4)[C@@H]4OC(=O)c5cc(O)c(O)c(O)c5-c5c(cc(O)c(O)c5O)C(=O)OC[C@H]4O[C@H]3O)cc(O)c(O)c2O)c1 | 32.6 µM | > 100 µM | 92 µM | 37.9 µM | 86.6 µM | 17.7 µM | 19.5 µM |
| O=C(O[C@@H]1O[C@@H]2COC(=O)c3cc(O)c(O)c(O)c3-c3c(cc(O)c(O)c3O)C(=O)O[C@H]2[C@H](OC(=O)c2cc(O)c(O)c(O)c2)[C@H]1OC(=O)c1cc(O)c(O)c(O)c1)c1cc(O)c(Oc2c(C(=O)O[C@H]3[C@H](OC(=O)c4cc(O)c(O)c(O)c4)O[C@@H]4COC(=O)c5cc(O)c(O)c(O)c5-c5c(cc(O)c(O)c5O)C(=O)O[C@H]4[C@@H]3OC(=O)c3cc(O)c(O)c(O)c3)cc(O)c(O)c2O)c(O)c1 | 29.4 µM | > 100 µM | 95.3 µM | 27.7 µM | 89 µM | 16.3 µM | 29.7 µM |
| O=C(O[C@@H]1O[C@@H]2COC(=O)c3cc(O)c(O)c(O)c3-c3c(cc(O)c(O)c3O)C(=O)O[C@H]2[C@H](OC(=O)c2cc(O)c(O)c(O)c2)[C@H]1O)c1cc(O)c(O)c(O)c1 | 28 µM | > 100 µM | > 100 µM | 38 µM | > 100 µM | 14.1 µM | 39.9 µM |
| O=C(O[C@H]1[C@@H]2OC(=O)c3cc(O)c(O)c(O)c3-c3c(cc(O)c(O)c3O)C(=O)OC[C@H]2OC(O)[C@@H]1OC(=O)c1cc(O)c(O)c(O)c1)c1cc(O)c(O)c(O)c1 (some centres undefined) | 19.5 µM | > 100 µM | > 100 µM | 45.7 µM | 64 µM | 14.6 µM | 46.7 µM |
